MrgX1 allo act: human MrgX1 positive allosteric modulation, primary screen; Q96LB2; MrgX1-HEK293, Fluo-4 calcium flux, FDSS; active compounds read high; B-score at 10 µM; hit rate 0.63% among 310,000; AID 588675;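 active = plate-corrected calcium response at least 3 library SD above typical, normal starting fluorescence, not activating the receptor alone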;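 note: compound read alongside a low EC10 to EC30 dose of BAM8-22 agonist; peak minus trough fluorescence over baseline measured at the second addition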
MrgX1 ag: activates human MrgX1 receptor signaling; AID 588627; Q96LB2; MrgX1-HEK293 cells, Fluo-4 calcium fluorescence, agonist mode; active compounds read high; B-score at 10 µM; hit rate 0.44% among 310,000;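 active = calcium response B-score plate-corrected fluorescence ratio at least 3 library SD, with starting fluorescence B-score inside 5 SD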
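Test system: HEK293 cells stably expressing human MrgX1 receptor; amount: 15,000 cells per well; doses: compound delivered in addition one of three; times: overnight plating before 1 h dye loading; detection: Fluo-4 NW calcium-flux fluorescence, kinetic read; read-out basis: B-scored fluorescence response ratio; controls: positive and negative controls per plate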
RGS4 inh: human RGS4 inhibition; P49798; HEK293 M3R/RGS4 inducible, Fluo-4 calcium flux; active compounds read high; triggered by carbachol at its EC20; B-score at 10 µM; hit rate 0.45% among 310,000;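 active = B-score, a plate-corrected calcium signal, over three deviations above library mean, with baseline fluorescence within five deviations of library mean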;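 note: RGS4 expression induced by doxycycline in cells with stable M3 receptor; B-score is computed from the integrated fluorescence ratio over baseline after carbachol; higher B-score means a larger calcium signal and so more RGS4 inhibition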
PHOSPHO1 inh: blocks human PHOSPHO1 phosphatase activity; Q8TCT1; recombinant PHOSPHO1, absorbance phosphatase assay; inhibition, % at 13.3 µM; hit rate 1.1% among 290,000; in the data active = inhibition above about 60%
Target sequence (Q8TCT1 whole entry, looked up): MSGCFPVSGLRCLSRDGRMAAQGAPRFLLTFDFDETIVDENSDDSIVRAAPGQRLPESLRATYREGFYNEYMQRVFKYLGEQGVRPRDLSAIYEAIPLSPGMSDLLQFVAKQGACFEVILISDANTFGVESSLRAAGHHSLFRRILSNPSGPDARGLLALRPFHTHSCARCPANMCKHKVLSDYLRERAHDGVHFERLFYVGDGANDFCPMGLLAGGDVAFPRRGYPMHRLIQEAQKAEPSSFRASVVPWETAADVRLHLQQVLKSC
RGS4 act: potentiators or activators of RGS4; HEK293 M3R/inducible RGS4, carbachol calcium flux Fluo4; active compounds read low; B-score at 10 µM; hit rate 0.92% among 310,000; AID 463111;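 active = B-score of the integrated calcium signal more than 4 SD below the library mean, with starting fluorescence not abnormally high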;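 note: negative B-score means reduced calcium response which marks RGS4 activation or potentiation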
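Detection: kinetic calcium fluorescence imaging with Fluo4-AM dye, 2 µM / Material: HEK293 cells with stable M3R and inducible RGS4 / Schedule: recording 10 s baseline at 1 Hz, 100 s post-agonist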
MrgX1 antagonist: human MrgX1 receptor antagonism, primary screen | MRGX1-HEK293 calcium flux, Fluo-4, BAM8-22 antagonism; active compounds read low | B-score at 10 µM | hit rate 1.3% among 310,000 | AID 588676;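 active = calcium-response B-score plate-corrected more than 3 library SD below zero, starting fluorescence within 5 deviations, no agonist response on first addition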;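 note: peak minus trough fluorescence over baseline after final BAM8-22 challenge near maximal dose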
Numbers without * were called inactive; i = inactive; x = not tested or not shown. Rows were chosen to be rich in hits. Some 4.5% of all compounds tested hit in one or more screens of this group.

SMILES | MrgX1 allo act | MrgX1 ag | RGS4 inh | PHOSPHO1 inh | RGS4 act | MrgX1 antagonist
CC1CCCCC1NC(=O)C1CCN(c2c3c(nc4ncnn24)CCC3)CC1 (stereo not drawn) | i | i | i | 11 | i | i
CCOc1ccc2c(c1)-c1c(ssc1=S)C(C)(C)N2C | i | i | i | 70* | i | i
CC(C)CNC(=S)NNC(=O)c1csc2ccccc12 | i | i | i | 88* | i | i
CS(=O)(=O)c1ccc(-c2cn3cc(C(=O)O)ccc3n2)cc1 | i | i | i | 61* | i | i
CCCn1cnc2cc(NC(=O)c3ccco3)ccc21 | i | i | i | 63* | i | i
CCC(=O)Nc1cccc(C(=O)/C=C/c2ccccc2)c1 | i | 35* | i | 38 | i | i
COc1cccc(CNc2ncnc3cc(OC)c(OC)cc23)c1 | i | i | i | -6 | i | i
CCOC(=O)CSC1=C(C#N)C(=O)NC(c2ccc(OC)c(OC)c2)S1 (stereo not drawn) | i | i | i | 98* | i | i
COC(=O)Cn1cc(C(=O)C(C)(C)C)c2ccccc21 | i | i | i | 24 | i | i
COc1ccc(S(=O)(=O)/N=C2/NC(=O)/C(=C\c3ccco3)S2)cc1 | i | i | i | 5 | i | i
COc1ccc(CC2=CC(=O)c3ccccc3C2=O)cc1 | i | i | 6.2* | 24 | i | i
N#Cc1sc2nc3c(c(-c4ccco4)c2c1N)CCCC3 | i | i | i | 81* | i | i
O=C(COc1ccc(Br)cc1)OCCN1CCCCC1 | i | i | i | 9 | i | i
CC(C)(C)N(Cc1ccccc1)C(=O)c1ccc(Cl)cc1[N+](=O)[O-] | i | i | i | 25 | -10* | i
Nn1c(SCc2ccccc2)nnc1-c1ccco1 | i | i | i | 1 | i | -5.7*
O=C(N/N=C/C=C/c1ccco1)C(O)c1ccccc1 (stereo not drawn) | i | i | i | x | i | i
CCOC(=O)C1=C(CSc2nc(CC)c(C)cc2C#N)OC(N)=C(C#N)C1c1ccccc1 (stereo not drawn) | i | i | i | 89* | i | i
CCOc1ccc(NC(=O)CSc2nnc(Cc3cccn3C)n2-c2ccc(OC)cc2)cc1 | i | i | i | 16 | i | -5.7*
CCN(CC)c1ccc(NC(=O)COc2ccc(C)cc2)cc1 | i | i | i | 81* | i | i
CCc1nc2ccc(C(=O)NCCCN3CCN(c4ccccc4F)CC3)cc2nc1CC | i | i | i | 46 | i | i
CN1C(=O)c2ccc(N3CCCC3)cc2C1=O | i | i | i | -11 | i | i
COc1ccccc1Nc1nnc(SCC(=O)c2cc(C)n(CC3CCCO3)c2C)s1 (stereo not drawn) | i | i | i | 93* | i | i
Cc1cc(C)nc(SCC(CSc2nc(C)cc(C)n2)C(=O)O)n1 | i | i | i | 31 | i | i
CC1=C(CC(=O)NCC(=O)NCC(=O)O)c2cc(F)ccc2/C1=C/c1ccc(S(C)=O)cc1 (stereo not drawn) | i | i | i | -5 | i | i
O=C(Nc1ccc(-c2cn3c(n2)SCC3)cc1)c1ccc2ccccc2n1 | i | i | i | -11 | -7.4* | i
Nc1c(C(=O)N/N=C/c2ccccc2Cl)oc2nc(-c3ccccc3)cc(-c3ccco3)c12 | i | i | i | 36 | i | -7.7*
Cc1ccc(C)c(-n2c(SCC(=O)NC(C(=O)O)C(C)C)nnc2-c2cccc(Cl)c2)c1 (stereo not drawn) | i | i | i | 32 | i | i
O=C(Nc1cccc(Br)c1)c1ccc(CN2CCc3ccccc3C2)cc1 | i | i | i | x | -8.8* | -6.1*
Cc1sc(/C=C2\C(=O)ON=C2c2ccccc2)cc1Br | i | i | i | 2 | i | i

Screening results as filed in PubChem.
